From paper PMC12799515 (Journal of Orthopaedic Translation, 2025)

Key:
[1] = test system: mitophagy; details: cited from earlier work
[2] = no reference given; cited from earlier work
[3] = test system: inTPCs; assay: ALP and ARS staining of inTPCs; type: cell-based, C57BL/6 J mice; details: 1 μM CCCP or 5 μM CsA, vs vehicle; for ARS staining: four stimulation cycles; for ALP staining: three stimulation cycles
In short: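 Mouse tendon cells were digested with collagenase, grown in low-glucose DMEM/15% FBS and used at passage 3–4. Each cycle was 2 days of ODM (high-glucose DMEM, 10−8 M dexamethasone, 50 μg/mL vitamin C, 10 mM β-glycerol phosphate, 10% FBS) with test compound or solvent, then 2 days of plain ODM. ALP: 3 cycles, 4% PFA 30 min, BCIP/NBT stain. ARS: 4 cycles, kit fixative 20 min. Positive ratio quantified by image analysis.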

[4] = test system: PINK1, Parkin, LC3BⅡ, p62 in inTPCs; assay: Western blotting of mitophagy-related proteins in inTPCs; type: cell-based, C57BL/6 J mice
In short: (§1)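 Mouse tendon cells were treated in one of two ways: three 4-day cycles (2 days ODM with test compound or solvent, then 2 days plain ODM), or 2 days of osteogenic induction with 100 nM Slc25a4 siRNA (RNAiMAX) ±1 μM test compound added on day 2. Proteins were extracted in RIPA with protease/phosphatase inhibitors, heated to 100 °C for 10 min, separated by SDS-PAGE, transferred to PVDF, blocked with 5% milk and detected by ECL. Bands were quantified by densitometry.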

[5] = test system: OCN, RUNX2, ALP in inTPCs; assay: Western blotting of osteogenic-related proteins in inTPCs; type: cell-based, C57BL/6 J mice; details: for protein expression of OCN, RUNX2, ALP: 1 μM CCCP or 5 μM CsA, three stimulation cycles in ODM, vs vehicle
In short: as §1

[6] = test system: mitophagy-related genes Pink1, Prkn, LC3b, p62 in inTPCs; assay: qRT–PCR of mitophagy-related genes in inTPCs; type: cell-based, C57BL/6 J mice; details: 1 μM CCCP or 5 μM CsA, three stimulation cycles in ODM, vs vehicle
In short: (§2)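 Mouse tendon cells (passage 3–4) received three 4-day cycles: 2 days of ODM containing test compound or equal-volume solvent, then 2 days of plain ODM. Transcripts were measured by SYBR Green qRT–PCR, normalised to Gapdh, with relative expression calculated by the 2−ΔΔCt method.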

[7] = test system: osteogenic-related genes Ocn, Runx2, Alpl in inTPCs; assay: qRT–PCR of osteogenic-related genes in inTPCs; type: cell-based, C57BL/6 J mice; details: 1 μM CCCP or 5 μM CsA, three stimulation cycles in ODM, vs vehicle
In short: as §2

[8] = test system: ANT1 in inTPCs; assay: ANT1/Slc25a4 expression in inTPCs; type: cell-based, C57BL/6 J mice; details: two days osteogenic induction, 1 μM CCCP
In short: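 Mouse tendon cells under 2 days of osteogenic induction were transfected with 100 nM Slc25a4 siRNA or control siRNA (RNAiMAX) for 2 days, with 1 μM test compound added on day 2. ANT1 protein was measured by western blot (RIPA lysis with protease/phosphatase inhibitors, 100 °C 10 min, SDS-PAGE, PVDF, 5% milk block, ECL, band densitometry). Slc25a4 mRNA was measured by SYBR qRT–PCR against Gapdh (2−ΔΔCt).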

[9] = test system: inTPCs; assay: Cell viability; type: cell-based, C57BL/6 J mice; details: 1 μM CCCP or 5 μM CsA, 48 h
In short: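 Mouse tendon cells (passage 3–4) were seeded in 96-well plates and exposed to test compound at varying concentrations (0, 0.1, 0.5, 1, 5, 10 μM for the inhibitor) for 48 h. They were then incubated with 10% CCK-8 at 37 °C for 1 h, and absorbance was read at 450 nm to calculate viability.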

[10] = test system: inTPCs; assay: Apoptosis; type: cell-based, C57BL/6 J mice; details: 1 μM CCCP or 5 μM CsA
[11] = 1 μM CCCP or 5 μM CsA, three stimulation cycles in ODM, vs vehicle
[12] = two days osteogenic induction, 100 nM si-Slc25a4 two days, or 1 μM CCCP

Row | Compound | toxicity of ANT1 inhibitors [2] | ARS staining [3] | ALP staining [3] | p62 protein expression [4, 11] | protein expression of PINK1, Parkin, LC3BⅡ [4, 11] | protein expression of OCN, RUNX2, ALP [5] | gene expression of Pink1, Prkn, LC3b [6] | p62 gene expression [6] | gene expression of Ocn, Runx2, Alpl [7] | also measured
1 | OC1c2cc3ccc4cccc5ccc(c2C2OC2C1O)c3c45 (stereo not shown) [benzo(a)pyrene-7,8-dihydrodiol-9, 10-epoxide] |  |  |  |  |  |  |  |  |  | mitophagy [1]: suppressed
2 | C=C1[C@@H]2CC[C@H]3[C@]4(C)C[C@H](O[C@@H]5O[C@H](CO)[C@@H](OS(=O)(=O)O)[C@H](OS(=O)(=O)O)[C@H]5OC(=O)CC(C)C)CC(C(=O)O)(C(=O)O)[C@H]4CC[C@]3(C2)[C@H]1O [CATR, carboxyatractyloside] | toxic agents unsuitable for clinical use |  |  |  |  |  |  |  |  | 
3 | cyclosporin A [CsA] |  | reduced | reduced | p62 accumulation | downregulated | downregulated | suppressed | promoted | suppressed | 
4 | CO[C@H](C/C=C\C=C\CC/C=C/C[C@H](C)/C=C/C(=C\C(=O)O)CC(=O)O)/C(C)=C\C=C(/C)C(=O)O [BKA, bongkrekic acid] | toxic agents unsuitable for clinical use |  |  |  |  |  |  |  |  | 
5 | N#CC(C#N)=NNc1cccc(Cl)c1 [CCCP, carbonyl cyanide 3-chlorophenylhydrazone] |  | increased | increased | p62 suppression | upregulated | upregulated | increased | suppressed | increased | p62 protein expression [4, 12]: suppressed; protein expression of PINK1, Parkin, LC3BⅡ [4, 12]: promoted; protein expression of RUNX2, ALP [5, 12]: promoted; ANT1 protein expression [8]: did not affect ANT1 expression; cell viability (poisoning) [9]: did not cause poisoning; apoptosis [10]: did not cause poisoning (Fig. 3A and B) or apoptosis
